Activity calls are given as the source filed them.
Columns and labels:
Mus musculus [1] = assay: Anticonvulsant activity in mouse assessed as protection against metrazole-induced seizures at 30 mg/kg, ip after 30 mins by subcutaneous pentylenetetrazole seizure threshold test; assay type: functional, organism-based; set-up: dose 30 mg/kg
In short: (§1)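 Screen in mice given 30, 100 or 300 mg/kg ip in 0.9% NaCl or 30% PEG 400 (0.01 ml/g), four animals per dose. Subcutaneous metrazole challenge was given to one mouse per dose at 30 min and to another at 4 h. Activity was scored as the lowest active dose.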

Mus musculus [2] = assay: Anticonvulsant activity in ip dosed mouse assessed as protection against metrazole-induced seizures by subcutaneous pentylenetetrazole seizure threshold test; assay type: functional
In short: (§2)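 Against subcutaneous metrazole in ip-dosed mice (0.9% NaCl or 30% PEG 400 vehicle), ED50 was taken at 30 min or at the time of peak effect (0.5 h or 2 h, as the line states). ED50 and confidence limits were derived by Litchfield–Wilcoxon.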

Mus musculus [3] = assay: Anticonvulsant activity in mouse assessed as protection against metrazole-induced seizures at 300 mg/kg, ip after 4 hrs by subcutaneous pentylenetetrazole seizure threshold test; assay type: functional, organism-based; set-up: dose 300 mg/kg; in short: as §1
Mus musculus [4] = assay: Anticonvulsant activity in mouse assessed as protection against maximal electroshock-induced hindlimb tonic extensor component of seizure at 300 mg/kg, ip after 30 mins by MES test; assay type: functional, organism-based; set-up: dose 300 mg/kg
In short: (§3)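 Mice were dosed ip at 30, 100 or 300 mg/kg in 0.9% NaCl or 30% PEG 400 (0.01 ml/g), with four animals per dose. One mouse per dose got MES at 30 min and another at 4 h. Stimulus: 60-Hz AC, 50 mA, 0.2 s, corneal electrodes. Protection was abolition of hindlimb tonic extension; the lowest active dose was scored.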

Mus musculus [5] = assay: Anticonvulsant activity in mouse assessed as protection against maximal electroshock-induced hindlimb tonic extensor component of seizure at 300 mg/kg, ip after 4 hrs by MES test; assay type: functional, organism-based; set-up: dose 300 mg/kg; in short: as §3
Mus musculus [6] = assay: Anticonvulsant activity in ip dosed mouse assessed as protection against maximal electroshock-induced hindlimb tonic extensor component of seizure by MES test; assay type: functional
In short: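 Mice dosed ip at 30, 100 and 300 mg/kg, compound in 0.9% NaCl or 30% PEG 400 (0.01 ml/g); four animals per dose, one tested at 30 min and one at 4 h. Seizure induced by 60-Hz corneal current, 50 mA, 0.2 s; protection = abolition of hindlimb tonic extension. ED50 with confidence limits by Litchfield–Wilcoxon.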

[7] = Neurotoxicity in ip dosed mouse by rotarod test; assay type: toxicity, organism-based; details: in vivo
Mus musculus [8] = assay: Anticonvulsant activity in mouse assessed as protection against metrazole-induced seizures at 30 mg/kg, ip after 4 hrs by subcutaneous pentylenetetrazole seizure threshold test; assay type: functional, organism-based; set-up: dose 30 mg/kg; in short: as §1
Mus musculus [9] = assay: Neurotoxicity in ip dosed mouse assessed as CNS depression; assay type: toxicity, organism-based, Central nervous system; details: in vivo
Mus musculus [10] = assay: Anticonvulsant activity against metrazole-induced seizures in ip dosed mouse assessed as duration of action by subcutaneous pentylenetetrazole seizure threshold test; assay type: functional; in short: as §1
Mus musculus [11] = assay: Anticonvulsant activity in mouse assessed as protection against maximal electroshock-induced hindlimb tonic extensor component of seizure at 30 mg/kg, ip after 4 hrs by MES test; assay type: functional, organism-based; set-up: dose 30 mg/kg; in short: as §3
Mus musculus [12] = assay: Anticonvulsant activity in mouse assessed as protection against metrazole-induced seizures at 300 mg/kg, ip after 30 mins by subcutaneous pentylenetetrazole seizure threshold test; assay type: functional, organism-based; set-up: dose 300 mg/kg; in short: as §1
Mus musculus [13] = assay: Anticonvulsant activity in mouse assessed as protection against maximal electroshock-induced hindlimb tonic extensor component of seizure at 100 mg/kg, ip after 30 mins by MES test; assay type: functional, organism-based; set-up: dose 100 mg/kg; in short: as §3
Mus musculus [14] = assay: Anticonvulsant activity in ip dosed mouse assessed as protection against maximal electroshock-induced hindlimb tonic extensor component of seizure after 2 hrs by MES test; assay type: functional
In short: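 MES ED50 in ip-dosed mice (0.9% NaCl or 30% PEG 400 vehicle) was read at the time of peak effect (2 h). Stimulus: 60-Hz AC, 50 mA, 0.2 s via corneal electrodes, with abolition of hindlimb tonic extension as the end point. ED50 and confidence limits were derived by Litchfield–Wilcoxon.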

Mus musculus [15] = assay: Anticonvulsant activity against maximal electroshock-induced hindlimb tonic extensor component of seizure in ip dosed mouse assessed as duration of action by MES test; assay type: functional; in short: as §3
Mus musculus [16] = assay: Anticonvulsant activity in ip dosed mouse assessed as protection against metrazole-induced seizures after 2 hrs by subcutaneous pentylenetetrazole seizure threshold test; assay type: functional; in short: as §2
Mus musculus [17] = assay: Anticonvulsant activity in mouse assessed as protection against maximal electroshock-induced hindlimb tonic extensor component of seizure at 100 mg/kg, ip after 4 hrs by MES test; assay type: functional, organism-based; set-up: dose 100 mg/kg; in short: as §3
Mus musculus [18] = assay: Anticonvulsant activity in ip dosed mouse assessed as protection against metrazole-induced seizures after 0.5 hrs by subcutaneous pentylenetetrazole seizure threshold test; assay type: functional; in short: as §2
Mus musculus [19] = assay: Anticonvulsant activity in mouse assessed as protection against metrazole-induced seizures at 100 mg/kg, ip after 4 hrs by subcutaneous pentylenetetrazole seizure threshold test; assay type: functional, organism-based; set-up: dose 100 mg/kg; in short: as §1

Structure (SMILES): CN1C(=O)CC(C)(c2ccccc2)C1=O (stereo not given) [METHSUXIMIDE]
- Activity (Mus musculus [1]): Active
- ED50 (Mus musculus [2]): 35 mg/kg
- Activity (Mus musculus [3]): inactive
- Activity (Mus musculus [4]): Active
- Activity (Mus musculus [5]): Active
- ED50 (Mus musculus [6]): 76 mg/kg
- TD50 [7]: 188 mg/kg

Structure (SMILES): CN1C(=O)CC(CCN2C(=O)C=CC2=O)(c2ccccc2)C1=O (stereo not given)
- Activity (Mus musculus [1]): Active
- Activity (Mus musculus [8]): Active
- Activity (Mus musculus [9]): Toxic
- Time (Mus musculus [10]): 3.5 h
- Activity (Mus musculus [4]): inactive
- Activity (Mus musculus [11]): Active

Structure (SMILES): CN1C(=O)CC(C(=O)c2ccc(NC(=O)/C=C\C(=O)O)cc2)(c2ccccc2)C1=O (stereo not given)
- Activity (Mus musculus [3]): inactive
- Activity (Mus musculus [4]): inactive
- Activity (Mus musculus [12]): inactive
- Activity (Mus musculus [5]): inactive

Structure (SMILES): CN1C(=O)CC(c2ccccc2)C1=O (stereo not given) [PHENSUXIMIDE]
- Activity (Mus musculus [1]): Active
- ED50 (Mus musculus [2]): 50 mg/kg
- Activity (Mus musculus [8]): Active
- Activity (Mus musculus [5]): Active
- Activity (Mus musculus [13]): Active
- TD50 [7]: 232 mg/kg

Structure (SMILES): CN1C(=O)CC(C(=O)c2ccc(NC(=O)CBr)cc2)(c2ccccc2)C1=O (stereo not given)
- Activity (Mus musculus [3]): inactive
- Activity (Mus musculus [4]): inactive
- Activity (Mus musculus [12]): inactive
- Activity (Mus musculus [5]): inactive

Structure (SMILES): CN1C(=O)CC(C(=O)CBr)(c2ccccc2)C1=O (stereo not given)
- Activity (Mus musculus [1]): Active
- Activity (Mus musculus [3]): inactive
- Activity (Mus musculus [4]): inactive
- Activity (Mus musculus [5]): inactive

Structure (SMILES): CN1C(=O)CC(CCCNC(=O)/C=C\C(=O)O)(c2ccccc2)C1=O (stereo not given)
- Activity (Mus musculus [3]): inactive
- Activity (Mus musculus [4]): inactive
- Activity (Mus musculus [12]): inactive
- Activity (Mus musculus [5]): inactive

Structure (SMILES): CN1C(=O)CC(CCNC(=O)CCl)(c2ccccc2)C1=O (stereo not given)
- Activity (Mus musculus [3]): inactive
- Activity (Mus musculus [4]): inactive
- Activity (Mus musculus [12]): inactive
- Activity (Mus musculus [5]): inactive

Structure (SMILES): CN1C(=O)CC(C(=O)c2ccc(N3C(=O)C=CC3=O)cc2)(c2ccccc2)C1=O (stereo not given)
- Activity (Mus musculus [3]): inactive
- Activity (Mus musculus [4]): inactive
- Activity (Mus musculus [12]): inactive
- Activity (Mus musculus [5]): inactive

Structure (SMILES): CN1C(=O)CC(C(=O)CCl)(c2ccccc2)C1=O (stereo not given)
- ED50 (Mus musculus [14]): 225 mg/kg
- Activity (Mus musculus [1]): Active
- Activity (Mus musculus [3]): inactive
- Activity (Mus musculus [4]): Active
- Activity (Mus musculus [5]): Active
- Time (Mus musculus [15]): 3.5 h
- ED50 (Mus musculus [16]): 100 mg/kg

Structure (SMILES): CN1C(=O)CC(c2ccc(NC(=O)CI)cc2)C1=O (stereo not given)
- Activity (Mus musculus [1]): Active
- Activity (Mus musculus [9]): Toxic
- Activity (Mus musculus [3]): inactive
- Activity (Mus musculus [4]): inactive
- Activity (Mus musculus [17]): Active

Structure (SMILES): CN1C(=O)CC(c2ccc(NC(=O)CBr)cc2)C1=O (stereo not given)
- Activity (Mus musculus [1]): Active
- Activity (Mus musculus [8]): Active
- Activity (Mus musculus [9]): Toxic
- Time (Mus musculus [10]): 3.5 h
- Activity (Mus musculus [4]): inactive
- ED50 (Mus musculus [18]): 35 mg/kg
- Activity (Mus musculus [5]): inactive
- TD50 [7]: 54 mg/kg

Structure (SMILES): CN1C(=O)CC(c2ccc(NC(=O)/C=C\C(=O)O)cc2)C1=O (stereo not given)
- Activity (Mus musculus [3]): inactive
- Activity (Mus musculus [4]): inactive
- Activity (Mus musculus [12]): inactive
- Activity (Mus musculus [5]): inactive

Structure (SMILES): CN1C(=O)CC(CCNC(=O)/C=C\C(=O)O)(c2ccccc2)C1=O (stereo not given)
- Activity (Mus musculus [3]): inactive
- Activity (Mus musculus [4]): inactive
- Activity (Mus musculus [12]): inactive
- Activity (Mus musculus [5]): inactive

Structure (SMILES): CN1C(=O)CC(CCCNC(=O)CCl)(c2ccccc2)C1=O (stereo not given)
- Activity (Mus musculus [3]): inactive
- Activity (Mus musculus [4]): inactive
- Activity (Mus musculus [12]): inactive
- Activity (Mus musculus [5]): inactive

Structure (SMILES): CN1C(=O)CC(c2ccc(NC(=O)CCl)cc2)C1=O (stereo not given)
- Activity (Mus musculus [3]): inactive
- Activity (Mus musculus [4]): inactive
- Activity (Mus musculus [12]): inactive
- Activity (Mus musculus [5]): inactive

Structure (SMILES): CN1C(=O)CC(c2ccc(N3C(=O)C=CC3=O)cc2)C1=O (stereo not given)
- Activity (Mus musculus [1]): Active
- Activity (Mus musculus [9]): Toxic
- Activity (Mus musculus [3]): inactive
- Activity (Mus musculus [4]): inactive
- Activity (Mus musculus [5]): inactive

Structure (SMILES): CCC1(C)CC(=O)NC1=O (stereo not given) [ETHOSUXIMIDE]
- ED50 (Mus musculus [2]): 130 mg/kg
- Activity (Mus musculus [3]): inactive
- Activity (Mus musculus [4]): inactive
- Activity (Mus musculus [12]): Active
- Activity (Mus musculus [5]): inactive
- ED50 (Mus musculus [6]): > 1000 mg/kg

Structure (SMILES): CN1C(=O)CC(CCCN2C(=O)C=CC2=O)(c2ccccc2)C1=O (stereo not given)
- Activity (Mus musculus [9]): Toxic
- Activity (Mus musculus [19]): Active
- Activity (Mus musculus [4]): inactive
- Activity (Mus musculus [12]): inactive
- Activity (Mus musculus [5]): inactive
